Experimental data: ChEMBL document CHEMBL1153971, “Design, synthesis, biological evaluation and molecular modelling studies of novel quinoline derivatives against Mycobacterium tuberculosis” (Bioorg Med Chem, 2009)
In brackets after ≈: the same amount, converted by molar mass.

Columns and labels:
[1] = test system: Mycobacterium tuberculosis; experiment: Antimycobacterial activity against Mycobacterium tuberculosis H37Rv ATCC 27294 at 6.25 ug/mL by radiometric method; type: functional
[2] = Cytotoxicity against human THP1 cells assessed as cell viability at 10 ug/100 mL after 72 hrs by MTT assay; type: cell-based; conditions: THP-1 cells, read-out: Activity
Summary of the method: (§1)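 Monocytic THP-1 cells were seeded at 10,000 cells/100 µL and cultured at 37 °C in 5% CO2. Compounds were added at 1 or 10 µg/100 µL, with medium plus DMSO as live control. After 24 or 72 h, MTT (stock 5 mg/mL) was added for 4 h, then isopropanol. Absorbance was read at 540 nm and reported as percent viability. Triplicates, mean of three readings.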

[3] = test system: Mycobacterium tuberculosis; experiment: Antimycobacterial activity against Mycobacterium tuberculosis H37Rv ATCC 27294 assessed as growth index at 6.25 ug/mL after 5 days by radiometric method; type: functional
Summary of the method: (§2)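 M. tuberculosis H37Rv (ATCC 27294) in a BACTEC 460 radiometric culture. A single 6.25 µg/mL dose was given on day 1. Growth index was read daily from day 1 to day 9 against an untreated culture and an isoniazid-treated culture under identical conditions. Three independent readings were taken. Compounds were dissolved in DMSO.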

[4] = Cytotoxicity against human THP1 cells assessed as cell viability at 1 ug/100 mL after 72 hrs by MTT assay; type: cell-based; conditions: THP-1 cells, read-out: Activity; summary of the method: as §1
[5] = test system: Mycobacterium tuberculosis; experiment: Antimycobacterial activity against Mycobacterium tuberculosis H37Rv ATCC 27294 assessed as growth index at 6.25 ug/mL after 3 days by radiometric method; type: functional; summary of the method: as §2
[6] = test system: Mycobacterium tuberculosis; experiment: Antimycobacterial activity against Mycobacterium tuberculosis H37Rv ATCC 27294 assessed as growth index at 6.25 ug/mL after 7 days by radiometric method; type: functional; summary of the method: as §2
[7] = test system: Mycobacterium tuberculosis; experiment: Antimycobacterial activity against Mycobacterium tuberculosis H37Rv ATCC 27294 assessed as growth index at 6.25 ug/mL after 1 day by radiometric method; type: functional; summary of the method: as §2
[8] = test system: Mycobacterium tuberculosis; experiment: Antimycobacterial activity against Mycobacterium tuberculosis H37Rv ATCC 27294 assessed as growth index at 6.25 ug/mL after 8 days by radiometric method; type: functional; summary of the method: as §2
[9] = test system: Mycobacterium tuberculosis; experiment: Antimycobacterial activity against Mycobacterium tuberculosis H37Rv ATCC 27294 assessed as growth index at 6.25 ug/mL after 6 days by radiometric method; type: functional; summary of the method: as §2
[10] = Cytotoxicity against human THP1 cells assessed as cell viability at 1 ug/100 mL after 24 hrs by MTT assay; type: cell-based; conditions: THP-1 cells, read-out: Activity; summary of the method: as §1
[11] = Cytotoxicity against human THP1 cells assessed as cell viability at 10 ug/100 mL after 24 hrs by MTT assay; type: cell-based; conditions: THP-1 cells, read-out: Activity; summary of the method: as §1
[12] = test system: Mycobacterium tuberculosis; experiment: Antimycobacterial activity against Mycobacterium tuberculosis H37Rv ATCC 27294 assessed as growth inhibition at 6.25 ug/mL after 7 to 9 days by radiometric method; type: functional; conditions: read-out: GI
Summary of the method: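 Single-concentration screen against H37Rv (ATCC 27294) by the BACTEC 460 radiometric method. Compound was added once at 6.25 µg/mL on day one. […] DMSO was the vehicle.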

[13] = test system: Mycobacterium tuberculosis; experiment: Antimycobacterial activity against Mycobacterium tuberculosis H37Rv ATCC 27294 by radiometric method; type: functional
Summary of the method: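 MIC against H37Rv by the BACTEC radiometric method. Five concentrations were tested: 6.25, […], 1.56, 0.78 and 0.39 µg/mL. Compounds were dissolved in DMSO.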

[14] = test system: Mycobacterium tuberculosis; experiment: Antimycobacterial activity against Mycobacterium tuberculosis H37Rv ATCC 27294 assessed as growth index at 6.25 ug/mL after 9 days by radiometric method; type: functional; summary of the method: as §2
[15] = test system: Mycobacterium tuberculosis; experiment: Antimycobacterial activity against Mycobacterium tuberculosis H37Rv ATCC 27294 assessed as growth index at 6.25 ug/mL after 2 days by radiometric method; type: functional; summary of the method: as §2
[16] = test system: Mycobacterium tuberculosis; experiment: Antimycobacterial activity against Mycobacterium tuberculosis H37Rv ATCC 27294 assessed as growth index at 6.25 ug/mL after 4 days by radiometric method; type: functional; summary of the method: as §2

COc1nc2ccc(Br)cc2cc1C(c1ccccc1)n1nnnc1C (centres undefined)
inhibition at 6.25 µg/mL [1]: 14%

COC(=O)C(C(=O)N1CCN(c2cccc(C(F)(F)F)c2)CC1)C(c1ccccc1)c1cc2cc(Br)ccc2nc1OC (centres undefined)
inhibition at 6.25 µg/mL [1]: 8%

CCOC(=O)C1CCN(C(c2ccccc2)c2cc3cc(Br)ccc3nc2OC)CC1 (centres undefined)
inhibition at 6.25 µg/mL [1]: 16%

COc1nc2ccc(Br)cc2cc1C(c1ccccc1)N1CCCCC1 (centres undefined)
inhibition at 6.25 µg/mL [1]: 53%

COc1nc2ccc(Br)cc2cc1C(c1ccccc1)N1CCOCC1 (centres undefined)
inhibition at 6.25 µg/mL [1]: 69%

COC(=O)C(C(=O)N1CCOCC1)C(c1ccccc1)c1cc2cc(Br)ccc2nc1OC (centres undefined)
inhibition at 6.25 µg/mL [1]: 5%

COC(=O)C(C(=O)N1CCCC1)C(c1ccccc1)c1cc2cc(Br)ccc2nc1OC (centres undefined)
inhibition at 6.25 µg/mL [1]: 5%

COC(=O)C(C(=O)N1CCCCC1)C(c1ccccc1)c1cc2cc(Br)ccc2nc1OC (centres undefined)
inhibition at 6.25 µg/mL [1]: 11%

COc1nc2ccc(Br)cc2cc1C(c1ccccc1)N1CCN(c2cccc(C(F)(F)F)c2)CC1 (centres undefined)
viability at 72 h, 10 ug/100 mL [2]: 97%
Growth_index [3]: 0
viability at 72 h, 1 ug/100 mL [4]: 100%
Growth_index [5]: 0
Growth_index [6]: 0
Growth_index [7]: 1
Growth_index [8]: 0
Growth_index [9]: 0
viability at 24 h, 1 ug/100 mL [10]: 87%
viability at 24 h, 10 ug/100 mL [11]: 97%
inhibition of growth at 6.25 µg/mL [12]: 100%
MIC [13]: 6.25 µg/mL (≈ 11.2 µM)
Growth_index [14]: 0
inhibition at 6.25 µg/mL [1]: 100%
Growth_index [15]: 0
Growth_index [16]: 0

COc1nc2ccc(Br)cc2cc1C(c1ccccc1)n1ccc2ccccc21 (centres undefined)
inhibition at 6.25 µg/mL [1]: 8%

COc1nc2ccc(Br)cc2cc1C(c1ccccc1)n1cnc([N+](=O)[O-])c1 (centres undefined)
inhibition at 6.25 µg/mL [1]: 14%

COc1nc2ccc(Br)cc2cc1C(NCc1ccncc1)c1ccccc1 (centres undefined)
inhibition at 6.25 µg/mL [1]: 17%

CCOC(=O)C1CCCN1C(c1ccccc1)c1cc2cc(Br)ccc2nc1OC (centres undefined)
inhibition at 6.25 µg/mL [1]: 18%

CCOC(=O)C(c1cccc2ccccc12)C(c1ccccc1)c1cc2cc(Br)ccc2nc1OC (mixture of isomers)
inhibition at 6.25 µg/mL [1]: 0%

COC(=O)C(C(=O)n1cccn1)C(c1ccccc1)c1cc2cc(Br)ccc2nc1OC (mixture of isomers)
inhibition at 6.25 µg/mL [1]: 22%

COc1nc2ccc(Br)cc2cc1C(Nc1ccc2oc(=O)ccc2c1)c1ccccc1 (racemic)
viability at 72 h, 10 ug/100 mL [2]: 100%
Growth_index [3]: 52
viability at 72 h, 1 ug/100 mL [4]: 100%
Growth_index [5]: 37
Growth_index [6]: 53
Growth_index [7]: 15
Growth_index [8]: 53
Growth_index [9]: 48
viability at 24 h, 1 ug/100 mL [10]: 100%
viability at 24 h, 10 ug/100 mL [11]: 100%
inhibition of growth at 6.25 µg/mL [12]: 92.5%
MIC [13]: 6.25 µg/mL (≈ 12.8 µM)
Growth_index [14]: 55
inhibition at 6.25 µg/mL [1]: 92.5%
Growth_index [15]: 27
Growth_index [16]: 45

COc1nc2ccc(Br)cc2cc1C(c1ccccc1)n1cccn1 (racemic)
viability at 72 h, 10 ug/100 mL [2]: 98%
Growth_index [3]: 0
viability at 72 h, 1 ug/100 mL [4]: 100%
Growth_index [5]: 0
Growth_index [6]: 0
Growth_index [7]: 1
Growth_index [8]: 0
Growth_index [9]: 0
viability at 24 h, 1 ug/100 mL [10]: 71%
viability at 24 h, 10 ug/100 mL [11]: 75%
inhibition of growth at 6.25 µg/mL [12]: 99.5%
MIC [13]: 6.25 µg/mL (≈ 15.9 µM)
Growth_index [14]: 0
inhibition at 6.25 µg/mL [1]: 99.5%
Growth_index [15]: 0
Growth_index [16]: 0

COc1nc2ccc(Br)cc2cc1C(c1ccccc1)n1ccnc1 (racemic)
viability at 72 h, 10 ug/100 mL [2]: 67%
Growth_index [3]: 34
viability at 72 h, 1 ug/100 mL [4]: 67%
Growth_index [5]: 25
Growth_index [6]: 35
Growth_index [7]: 12
Growth_index [8]: 35
Growth_index [9]: 33
viability at 24 h, 1 ug/100 mL [10]: 74%
viability at 24 h, 10 ug/100 mL [11]: 56%
inhibition of growth at 6.25 µg/mL [12]: 94.2%
MIC [13]: 6.25 µg/mL (≈ 15.9 µM)
Growth_index [14]: 56
inhibition at 6.25 µg/mL [1]: 94.2%
Growth_index [15]: 22
Growth_index [16]: 28

NNC(=O)c1ccncc1 [ISONIAZID]
inhibition of growth at 6.25 µg/mL [12]: 99.3%
